# CSC inhib – blocks cancer stem cells | cancer stem cell-like cells viability, luminescence | inhibition, % at 7.5 µM | 300,000 compounds, 1.1% hits; in the data active means inhibition above about 75%; inconclusive means no clear call, values can overlap the other calls; tested in HMLE shEcad cells
# Mdm2 MdmX PPI – human Mdm2/MdmX binding inhibition; O15151+Q00987; SaOS-2 split-luciferase Mdm2/MdmX complementation, luminescence; inhibition, % at 8 µM; 330,000 compounds, 3% hits; AID 485346;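 active means inhibition of at least 50% at 8 µM in the primary screen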
# Target sequence (O15151 whole entry, looked up): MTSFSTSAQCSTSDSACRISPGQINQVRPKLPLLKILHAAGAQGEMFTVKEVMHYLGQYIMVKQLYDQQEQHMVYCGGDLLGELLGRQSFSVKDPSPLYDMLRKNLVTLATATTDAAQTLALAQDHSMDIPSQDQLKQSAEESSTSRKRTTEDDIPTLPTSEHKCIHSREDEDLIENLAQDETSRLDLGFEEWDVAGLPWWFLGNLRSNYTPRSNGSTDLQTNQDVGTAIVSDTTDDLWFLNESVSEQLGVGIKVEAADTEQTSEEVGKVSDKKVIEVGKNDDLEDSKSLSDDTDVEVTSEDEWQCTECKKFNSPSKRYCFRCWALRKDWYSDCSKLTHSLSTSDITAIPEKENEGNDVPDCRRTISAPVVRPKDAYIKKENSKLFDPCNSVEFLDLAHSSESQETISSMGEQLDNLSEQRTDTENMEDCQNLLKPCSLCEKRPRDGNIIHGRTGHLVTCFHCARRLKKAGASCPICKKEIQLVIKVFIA
# Target sequence (Q00987 whole entry, looked up): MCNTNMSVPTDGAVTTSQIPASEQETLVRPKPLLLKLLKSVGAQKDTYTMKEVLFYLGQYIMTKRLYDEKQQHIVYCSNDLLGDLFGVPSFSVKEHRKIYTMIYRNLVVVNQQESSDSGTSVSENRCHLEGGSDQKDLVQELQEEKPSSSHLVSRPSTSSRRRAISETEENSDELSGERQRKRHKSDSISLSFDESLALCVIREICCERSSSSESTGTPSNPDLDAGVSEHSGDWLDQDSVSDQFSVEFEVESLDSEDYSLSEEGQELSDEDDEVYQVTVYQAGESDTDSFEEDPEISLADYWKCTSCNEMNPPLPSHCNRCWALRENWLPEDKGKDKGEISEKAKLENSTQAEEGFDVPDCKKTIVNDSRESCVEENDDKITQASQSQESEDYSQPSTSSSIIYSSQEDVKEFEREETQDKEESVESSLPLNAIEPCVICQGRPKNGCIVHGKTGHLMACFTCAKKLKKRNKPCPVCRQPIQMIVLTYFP
# Beta cell apopt – beta cell apoptosis inhibition. INS-1E cytokine-induced death, ATP luminescence, 48 h; percent of positive-control rescue, neutral wells zero. protection from apoptosis, % (test concentration not listed). 300,000 compounds, 0.8% hits;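 active means Every replicate reaches about 75%, or at least half do and their mean reaches it too, limit read from the data; inconclusive means At least half of replicates reach the limit but their mean does not; inactive means Under half of replicates reach the limit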;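 further: 0% = cytokine-treated negative control wells and 100% = positive control rescue; higher means more ATP so stronger rescue from cytokine killing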
# Calb FLC – affects C. albicans growth with fluconazole. C. albicans CaCi-2 (fluconazole-resistant clinical isolate) + fluconazole, Alamar Blue growth, 48 h. growth inhibition, % (test concentration not listed). 300,000 compounds, 0.57% hits. AID 1979;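 active means growth inhibition above about 58% in most replicates, limit read from the data, passing the limit was not always enough; inconclusive means exactly half the replicates above a set limit; inactive means most replicates below a set limit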;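 further: all wells also contain fluconazole at 8 µg/ml as a sub-toxic cotreatment; 0% = median of DMSO wells and 100% = median of geldanamycin control wells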
# T cruzi inh – T. cruzi replication inhibition; T. cruzi beta-gal in NIH3T3, luminescence, 90 h; 300,000 compounds, 1.4% hits; inhibition, % (concentration not given with the values);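 active means mean inhibition across valid replicates above about 55%, limit read from the data; inconclusive means mean below that limit but half or more replicates reach it; inactive means mean below it, under half of replicates reach it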;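 further: signal also drops with host cell toxicity which is not excluded here; 0% = plate median of DMSO wells and 100% = zero luminescence signal; higher percent means less beta-gal luminescence so fewer parasites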
#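 System: NIH/3T3 fibroblasts plus reporter T. cruzi. Medium: DMEM plus 2% FBS. Probe or stimulus: 5000 reporter trypomastigotes per well. Compound: single 50 nL compound addition per well in DMSO. Incubation: co-culture of at least 90 h after 3 h attachment. Detection: GalScreen β-gal luminescence, detergent lysis, 60 min. Evaluation: parasite load inhibition, %.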
# NALP3 yeast inh – NALP3 inhibition in yeast. Yeast reconstituted NLRP3/ASC/caspase-1, beta-gal luminescence, 24 h. inhibition, % at 10 µM. 330,000 compounds, 0.39% hits;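 active means inhibition of 50% or more; inactive means inhibition below 50%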;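 further: plate controls were induced DMSO wells for no effect and uninduced yeast grown without galactose for full effect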
# An asterisk follows results filed as active; ? = inconclusive; / = no result given; ! = a repeat was not active. Only some compounds are listed: those with a hit (about 5.3% of all), similar ones and a draw of the others.
SMILES,CSC inhib,Mdm2 MdmX PPI,Beta cell apopt,Calb FLC,T cruzi inh,NALP3 yeast inh
CCOC(=O)N1CCN(CC(O)COCCC23CC4CC(CC(C4)C2)C3)CC1 (configuration not stated),26,9,/,2,68*,9
CCOC(=O)c1c(NC(=O)c2nn(CC)cc2Br)sc2c1CCCCC2,85*,26,7,2,49,9
CC1CCN(C(=O)c2ccc(NC(=O)c3ccccc3)cc2)CC1,-5,13,/,-3,-1,21
O=C(Nc1cccc(Cl)c1Cl)c1snnc1-c1ccccc1,-10,-9,4,3,-4,4
COc1ccc(CCNC(=O)C2CCCN(Cc3nc(-c4ccccc4C)oc3C)C2)cc1OC (configuration not stated),-6,11,-6,32,46,-1
O=[N+]([O-])c1nn(-c2ccc3c(c2)OCCO3)n(O)c1=NC1CCCCCC1,/,-19,27,16,59*,26
Cc1c(Nc2cc(N3CCOCC3)c3nonc3c2[N+](=O)[O-])c(=O)n(-c2ccccc2)n1C,13,/,/,-14,-3,/
O=S(=O)(Nc1cc2nc3ccccc3nc2n1Cc1ccccc1)c1ccc(Cl)cc1,112*,/,3,25,2,/
Cc1ccccc1-n1c(SCC(=O)N/N=C/c2c(C)nn(-c3ccccc3)c2C)nc2ccccc2c1=O,28,48,18,2,56*,6
O=C(Oc1cc2oc(=O)c3c(c2cc1Cl)CCCC3)c1cccs1,-9,-9,-16,95*,-10,25
Cc1ccccc1Oc1cc(NC(=O)CCCn2nc(C)c([N+](=O)[O-])c2C)cc([N+](=O)[O-])c1,26,14,105*,0,37,11
COC1=C(Nc2ccc(C)cc2)C(=O)c2ccccc2C1=O,2,-8,11,-3,-7,30
O=C(CN1CCN(c2ncccn2)CC1)N(Cc1ccccc1)c1ccc(F)cc1,-10,-25,-8,6,9,14
CN1/C(=C\C(=O)c2cccnc2)C(C)(C)c2ccccc21,-8,24,-8,8,6,7
COc1cccc(COc2cc3ccccc3nc2C)c1,15,-9,98*,100*,-28,10
CCCCC(Nc1ncnc2ccccc12)C(=O)O (configuration not stated),-1,18,-3,-9,0,1
O=S(=O)(c1ccc(Cl)cc1)N1CCC(n2cnc3cc(C(F)(F)F)ccc32)CC1,85*,-4,10,19,56*,-6
OCCC1CN(Cc2ccc3nonc3c2)CCN1Cc1ccsc1 (configuration not stated),0,3,-7,-37,70*,-3
Cc1cccc(NC2=NC(=S)N(c3cccc(C(=O)O)c3)C23CCCCC3)c1,-13,-27,-8,104*,-10,-3
CC1=NN(c2ccccc2)C(=O)/C1=C\c1cc(C)n(-c2ccccc2)c1C,-3,20,1,5,13,17
CCC(CC)NC(=O)c1ccc(NS(=O)(=O)c2ccc3[nH]c(=O)[nH]c3c2)cc1,2,2,-3,23,-29,5
CC1(C)CC(NCCN2CCN(C3=CC(=C(C#N)C#N)CC(C)(C)C3)CC2)=CC(=C(C#N)C#N)C1,9,40,26,-2,86*,24
CSc1cccc(NC(=S)N(Cc2ccc(C)cc2)Cc2ccccn2)c1,3,-27,5,15,55*,10
Cc1ccc(S(=O)(=O)Nc2ccc3c(c2)OCCO3)cc1,-9,-8,3,-25,-6,18
O=C(CSc1ccc(Cl)cc1)Nc1nnc(-c2ccco2)o1,0,23,1,84*,-6,9
SMILES,CSC inhib,Mdm2 MdmX PPI,Beta cell apopt,Calb FLC,T cruzi inh,NALP3 yeast inh
CCC(C)[C@H](NC(=O)NCc1ccc(S(N)(=O)=O)cc1)C(=O)OC (some centres not stated),-2,15,-2,2,-2,-1
O=C(/C=C/Sc1ccccc1)c1ccc(Cl)cc1,102*,40,-5,17,43,38
CN(CC(=O)Nc1ccccc1Br)C(=O)CCc1ccccc1,0,2,0,-3,3,1
C=CCNC(=S)Nc1sc2c(c1C(=O)OCC)CC(C)(CC)OC2 (configuration not stated),43,-15,7,98*,7,20
CCCCOc1ccc(C(=O)N=c2sccn2C)cc1OC,4,-31,0,42,11,0
NNC(=O)CCN1CCN(C(c2ccccc2)c2ccccc2)CC1,-10,3,-3,0,-27,14
CC(=O)/C(C#N)=C1\NC(=O)C(Cc2ccccc2)S1 (configuration not stated),-12,46,-4,4,10,10
COc1ccccc1N1CCN(C/C=C/c2ccc(N(C)C)cc2)CC1,5,3,3,-42,55*,19
COC(=O)CSc1nc(N2CCOCC2)c2c(c1C#N)CC(C)(C)N(C)C2,-12,0,-2,-8,29,-6
Cc1ccc(S(=O)(=O)Nc2ccc(N3CCN(C)CC3)nc2)cc1,20,12,-7,-6,58*,4
Cc1cccc(C)c1OCC(=O)N/N=C/c1cccn1C,-2,14,-6,-4,1,17
COc1cc(/C=N/n2c(C)nnc2C)cc(OC)c1OC,-5,0,-3,4,-9,8
N#CC(C#N)=C1C=CC=CN1/C(=C\c1ccco1)C(=O)c1ccc(Br)cc1,-90,/,101*,/,/,/
O=[N+]([O-])c1ccc(S(=O)(=O)Nc2ccc(-c3ccc(N4CCCC4)nn3)cc2)cc1,19,-1,7,36,55*,4
COc1ccc(-c2nc3ccccn3c2NCc2ccc3c(c2)OCO3)cc1,27,-25,7,-45,6,16
CC(C)NCc1nnc(-c2ccc(Cl)cc2)o1,/,14,5,-4,-5,16
C=CCn1c(SCCC)nc2sc3c(c2c1=O)CCc1ccccc1-3,83*,-1,6,8,32,-1
O=C(Nc1ccc(Nc2ccccc2)cc1)Nc1ccccc1Cl,100*,-83,10,8,4,15
Cc1nnc(Sc2cc(NCCCO)c([N+](=O)[O-])c3nonc23)s1,/,/,/,3,16,/

# High-throughput results deposited in PubChem BioAssay by several laboratories.
